From PubChem BioAssay AID504338 (NMMLSC, 2011) come the findings set out here.

Several values for one entry are separate records, joined by “and”; a condition that tells them apart may be missing. Equal entries are not always repeated. Activity calls are given as the source filed them.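 The calls were made as follows: active = GFP response vs DMSO above 150% with enough events counted; inconclusive = fewer than 70 events counted for a yeast strain; inactive = the rest.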

This experiment in a line: yeast TOR reporter LAP4-GFP retest – cell-based, third cherry pick, flow cytometry, confirmation (AID 504338).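 Also: ratio to plate DMSO wells so 100% equals DMSO level rather than 0%.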 To be noted: S. cerevisiae LAP4-GFP strain, 3 h, at 10 µM, active compounds read high. In a few lines:
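System: Saccharomyces cerevisiae strain expressing LAP4-GFP fusion protein. Quantity: cells at 0.2 OD600. Medium: synthetic complete medium. Read-out basis: median GFP fluorescence as percent of plate DMSO-well average. Signal: high-throughput flow cytometry of GFP, single-cell scatter gate. Schedule: 3 h treatment, 30 °C. Dosing: single compound dose, 10 µM final.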
A general note: Flow cytometry measures light scatter and fluorescence of single cells or particles in a stream.
For `Brc1ccc2ncnc(NCc3ccccc3)c2c1`, the GFP response vs DMSO is 107% (inactive).

Turning to `O=C(Nc1nc(-c2ccccn2)cs1)c1ccccc1-n1cnnn1`, the GFP response vs DMSO was 94.4% (inactive).

With `COC(=O)c1cc(=O)c2cccc(OC)c2[nH]1`, the GFP response vs DMSO is 101% (inactive).

As for `COc1cccc2c(=O)c(C(=O)O)c[nH]c12`, the GFP response vs DMSO was 110% (inactive).

Consider `COC1=C/C(=C/c2c(N)n3cc(C)sc3nc2=O)C=CC1=O`, for which the GFP response vs DMSO was 110% (inactive).

On to `CCOC(=O)CS(=O)(=O)c1nc(-c2ccccc2)cc(C(F)(F)F)n1`, for which the GFP response vs DMSO is 182% (active).

In the case of `Cc1ccc2c(C)ccc(O)c2n1`, the GFP response vs DMSO was 101% (inactive).

`CC(=O)Nc1ccc(-c2nc3cc(Cl)ccc3o2)cc1`: the GFP response vs DMSO was 104% (inactive).

Regarding `CC(=O)C(Cl)C(=O)Nc1ccccc1` (centres undefined), the GFP response vs DMSO is 124% (inactive).

In the case of `O=C(O)c1ccc2cccc(O)c2n1`, the GFP response vs DMSO was 100% (inactive).

In the case of `O=C(O)CCCCCNc1ncnc2ccc(Br)cc12`, the GFP response vs DMSO was 104% (inactive).

For `O=C(Nc1ccccc1)O/N=C1/CCCc2occc21`, the GFP response vs DMSO is 107% (inactive).

In the case of `C=CCNc1nc(N)c([N+](=O)[O-])c(Nc2cccc(Cl)c2)n1`, the GFP response vs DMSO is 104% (inactive).

On to `Cc1cccc(C)c1Nc1ncnc(N)c1[N+](=O)[O-]`, for which the GFP response vs DMSO is 101% (inactive).

Turning to `Nc1c(C(=O)O)ccc2c1C(=O)c1ccccc1C2=O`, the GFP response vs DMSO is 115% (inactive).

Take `Oc1c(I)cc(Cl)c2cccnc12`: the GFP response vs DMSO is 192% (active).

Take `COc1ccc(OC)c2c(C)cc(C)nc12`: the GFP response vs DMSO was 103% (inactive).

Consider `Nc1c(O)ccc2c1C(=O)c1ccccc1C2=O`, for which the GFP response vs DMSO was 101% (inactive).

Consider `CSc1nc(Nc2ccc(Cl)cc2)c(C#N)c(=O)[nH]1`, for which the GFP response vs DMSO is 106% (inactive).

Turning to `COCC(C)NC(=O)CCS(=O)(=O)c1nc(-c2ccc(OC)cc2)cc(C(F)(F)F)n1` (centres undefined), the GFP response vs DMSO is 104% (inactive).

Turning to `COCCNc1nc(N)c([N+](=O)[O-])c(Nc2ccc(F)cc2)n1`, the GFP response vs DMSO was 106% (inactive).

On to `CNc1nc(N)c([N+](=O)[O-])c(Nc2ccccc2OC)n1`, for which the GFP response vs DMSO is 111% (inactive).

With `CCc1c(C)nc2c(OC)cccc2c1Cl`, the GFP response vs DMSO is 104% (inactive).

Consider `COc1ccccc1Nc1nc(NCCO)nc(N)c1[N+](=O)[O-]`, for which the GFP response vs DMSO is 104% (inactive).

As to `CC1=CN2C(=N)/C(=C/c3ccc(C)o3)C(=O)N=C2S1`, the GFP response vs DMSO is 104% (inactive).

Consider `OCCN1CCN(c2ncnc3ccc(Br)cc23)CC1`, for which the GFP response vs DMSO was 104% (inactive).

`Cc1ccc(C(=O)/C=C/Nc2cccc(O)c2)cc1`: the GFP response vs DMSO is 117% (inactive).

Consider `CS(=O)(=O)c1nc(-c2ccc(F)cc2)cc(C(F)(F)F)n1`, for which the GFP response vs DMSO was 144% (inactive).

As for `COc1cc(OC)cc(C(=O)Nc2ccc(-c3nc4ccccc4o3)cc2)c1`, the GFP response vs DMSO was 106% (inactive).

As to `CC(C)Nc1ncnc2ccc(Br)cc12`, the GFP response vs DMSO was 106% (inactive).

In the case of `Oc1c(Br)cc(Br)c2cccnc12`, the GFP response vs DMSO was 257% (active).

`COc1ccccc1Nc1nc(NCCC(C)C)nc(N)c1[N+](=O)[O-]`: the GFP response vs DMSO is 100% (inactive).

In the case of `COc1cccc(N/C=C/C(=O)c2ccc(Cl)cc2)c1`, the GFP response vs DMSO was 111% (inactive).

Regarding `Nc1[nH]c(=O)nc(Nc2ccccc2)c1N=O`, the GFP response vs DMSO is 104% (inactive).

In the case of `CC(=O)NC(C)c1cc(Cl)c2cccnc2c1O` (centres undefined), the GFP response vs DMSO was 101% (inactive).

As to `COC(=O)COc1c(Cl)cc(Cl)c2ccc(C)nc12`, the GFP response vs DMSO is 107% (inactive).

In the case of `C/C(=N\NC(=O)c1ccccc1)c1ccccc1F`, the GFP response vs DMSO is 106% (inactive).

For `COc1ccc(NC(=O)O/N=C2/CCCc3ccc(OC)cc32)cc1`, the GFP response vs DMSO was 107% (inactive).

In the case of `COc1ccccc1-c1cc(C(F)(F)F)nc(S(=O)(=O)CCCC(=O)NC(C)C)n1`, the GFP response vs DMSO is 101% (inactive) and 104% (inactive).
